Screening results deposited in PubChem by several laboratories.
Rows were chosen to be rich in hits. Some 8.8% of all compounds tested hit in one or more screens of this group.
S1P3 ag = agonists of human S1P3 receptor. activation, % at 4.5 µM. Q99500. S1P3 NFAT-BLA reporter cells, agonism, FRET ratio; relative to 1 µM S1P, basal subtracted. 0.1% of 60,000 active;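 active = activation above the screen-wide mean plus 3 SD, cut at about 4.5% in these data, passing the limit was not always enough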
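material = human S1P3 NFAT-BLA reporter CHO cells | schedule = 4 h compound at 37 °C, 2 h substrate at RT | measured by = fluorescent BLA substrate, ex 405 nm, em 460/535 nm ratio | controls = 1 µM S1P reference | replication = primary once, confirmation triplicate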
RORA act = activates the human nuclear receptor RORA. CHO-K1 Gal4-RORA LBD luciferase reporter, luminescence; percent increase over mock-subtracted basal signal. 1.5% of 65,000 active. activation, % at 10 µM. AID 560. P35398;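 active = activation above the mean of all tested compounds plus 3 SD, cut at about 49% in these data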;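 also: 0% = DMSO-treated RORA cells and 100% = added signal equal to DMSO minus mock-transfected cells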
SF1 activator = activates the human nuclear receptor SF-1; Q13285; activation, % at 10 µM; CHO-K1 Gal4-SF-1 LBD luciferase reporter; % increase over DMSO SF-1-specific signal; 1.9% of 65,000 active;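 active = activation above the mean activation of all tested compounds plus 3 SD, cut at about 50% in these data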
Target sequence (Q13285 whole entry, looked up, the tested form may be a part): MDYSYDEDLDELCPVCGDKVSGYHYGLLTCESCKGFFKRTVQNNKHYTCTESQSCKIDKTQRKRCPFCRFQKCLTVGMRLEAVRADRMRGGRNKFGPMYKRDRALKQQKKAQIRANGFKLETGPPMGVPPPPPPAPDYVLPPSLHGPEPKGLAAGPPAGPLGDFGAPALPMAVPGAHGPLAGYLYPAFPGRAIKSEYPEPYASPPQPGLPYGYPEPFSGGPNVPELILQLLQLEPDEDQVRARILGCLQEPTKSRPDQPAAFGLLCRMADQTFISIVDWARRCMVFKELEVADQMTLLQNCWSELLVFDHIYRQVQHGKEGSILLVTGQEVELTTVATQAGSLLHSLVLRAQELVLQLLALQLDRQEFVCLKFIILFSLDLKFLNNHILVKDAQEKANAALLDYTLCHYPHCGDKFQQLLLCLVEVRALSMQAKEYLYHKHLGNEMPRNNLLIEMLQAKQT
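System: CHO-K1 cells with Gal4–hSF-1 LBD chimera plus Gal4-driven luciferase; quantity: 4,000 CHO-K1 cells per well; compound: one dose, 10 µM compound, 1% DMSO; times: 20 h compound treatment, 37 °C; measured by: SteadyLite luciferase luminescence; read-out: percent activation versus DMSO; benchmarks: DMSO and mock-transfected background; replicates: one test per compound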
M1 antag = antagonists of rat M1 muscarinic receptor. AID 628. P08482. B-score at 10 µM. 3.4% of 64,000 active. CHO-M1 cells, Fluo-4 calcium, ACh EC80 antagonist mode; stronger effect = lower value;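 active = calcium fluorescence response, raw or row-and-column corrected B-score, differing from the plate sample mean either way at a set confidence level, mostly lower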
M1 agonist = agonists of M1 muscarinic receptor | 3% of 64,000 active | CHO-M1 cells, Fluo-4 calcium fluorescence, agonist mode; stronger effect = higher value | B-score at 10 µM;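 active = fluorescence rise, raw or as B-score row- and column-corrected plate score, outside the 99.7% band of its plate's samples, either direction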
S1P1 ag pot = activates or potentiates agonism at human S1P1 receptor; AID 449; P21453; activation, % at 9.5 µM; 0.57% of 56,000 active; S1P1 CRE-bla cells, forskolin, beta-lactamase FRET, potentiator mode; S1P1 agonist co-added at EC20, 2 nM; 100% = saturating reference agonist, 0% = basal;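 active = activation above a cutoff set at the mean activation of all tested compounds plus 3 SD, cut at about 54% in these data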;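 also: forskolin at 4 µM as EC80 and the EC20 agonist is SEW2871; 100% = SEW2871 at its EC100 plus forskolin at EC80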
* marks the source's active call; other numbers are inactive results; . = not tested or not shown.

SMILES	S1P3 ag	RORA act	SF1 activator	M1 antag	M1 agonist	S1P1 ag pot
O=C(Nc1ccc2c(c1)CCC2)C1CCCN(c2ncccn2)C1 (stereo not given)	0.4	31.3	69.3*	0.214	1.25	-5.3
Cc1ccc(NC(=O)C2CCCN(c3ncccn3)C2)cc1F (stereo not given)	-1.7	45.8	67.3*	-0.532	0.0354	-3.2
COc1ccc(-c2nnc(SCC(=O)N3CCOCC3)o2)cc1	-1.6	73.0*	37.8	0.346	0.0905	-27.1
Cc1cccc(-n2nnc(C(=O)NCc3ccccn3)c2N)c1	-0.2	-11.1	-4.4	0.3	0.86	-7.8
CCC(C)(C)NC(=O)CN(CC1CCCO1)C(=O)CCC(=O)Nc1nccs1 (stereo not given)	-0.3	-3.1	-4.2	0.529	0.408	3.0
Cc1ccc(-c2c3c(=O)n(C)c(=O)n(C)c3cn2N2CCOCC2)cc1	-0.8	18.9	11.2	-0.408	0.565	-19.6
CN(C)S(=O)(=O)N1CCN(CC(O)COc2ccc(C(=O)c3ccccc3)cc2)CC1 (stereo not given)	-0.7	-28.2	4.7	-0.624	-0.929	23.1
Clc1ccc(Nc2ncnc3c2cnn3-c2ccccc2)cc1	0.3	71.9*	21.5	0.306	0.51	-5.0
O=C(Nc1ccc(Oc2ccccc2)cc1)C1CCCO1 (stereo not given)	0.0	27.2	58.0*	0.587	0.33	3.0
Cc1onc(-c2ccccc2)c1C(=O)Nc1cccc(C#N)c1	-0.6	3.9	2.0	0.495	-0.0177	-16.7
CCOC(=O)N1CCC(Nc2c(NCCCN(C)Cc3ccccc3)c(=O)c2=O)CC1	0.1	-2.4	4.9	0.704	0.049	-15.0
O=C(NC(O)C(=O)c1cccs1)c1cccnc1 (stereo not given)	-0.3	-15.2	12.9	0.777	0.169	0.8
CCCC(=O)Nc1ccccc1-c1nnc(SC)[nH]c1=O	-0.7	-15.7	2.0	0.0132	-0.00604	-8.3
O=c1cc(Nc2ccc3c(c2)OCCO3)[nH]c(=O)n1C1CCCCC1	0.5	47.7	29.2	0.0305	-0.608	-9.4
CCCc1cc(C(N)=O)c(NC(=O)c2ccco2)s1	-0.5	58.7*	60.5*	-1.22	-0.00799	.
COC(=O)CSc1nc(-c2cccs2)ccc1C#N	-1.8	59.9*	82.9*	0.107	0.476	2.9
Cn1c(SCc2nnc3n2CCCCC3)nc2ccccc21	0.0	-11.2	-0.9	0.282	-0.00074	12.8
Cn1c(SCc2ccccc2F)nnc1-c1cnccn1	-0.5	64.8*	43.7	0.0338	0.345	-7.5
COc1ccc(NC(=O)Nc2cccc(OC)c2)cc1	-0.6	67.7*	35.1	0.446	0.948	-11.8
O=c1[nH]c2ccc(Cl)cc2c(-c2ccccc2)c1N1CCN(c2ccccn2)CC1	0.6	-6.6	4.5	-0.0649	-0.35	-22.1
C#CC(C)(CC)NC(=O)c1cc(OC)c(OC)c(OC)c1 (stereo not given)	-0.8	-1.2	-4.6	-0.0435	0.886	7.0
c1coc(-c2nn3c(Cn4nnc5ccccc54)nnc3s2)c1	-0.2	-14.8	-10.8	0.121	0.0192	-25.4
COc1ccc(NC(=O)CSC2CC(=O)N(c3ccc4c(c3)OCCO4)C2=O)cc1 (stereo not given)	-0.6	12.3	-19.1	.	.	23.8
Cn1c(SCC(=O)NCc2ccco2)nnc1-c1cccs1	-0.9	-10.7	-6.6	2.25*	0.0242	.
Cc1ccnc(NC(=O)CCC(=O)N(CC(=O)NC2CCCCC2)Cc2ccc3c(c2)OCO3)c1	-1.3	-25.9	8.7	-0.0192	-0.293	-25.5
CC(C)COC(=O)NCCCOC(=O)Nc1ccccc1	-1.4	47.7	1.2	0.17	-0.286	0.3
Cn1c(SCc2ccc(F)cc2)nnc1-c1cccs1	-0.4	37.5	51.2*	-0.0269	0.338	-3.5
O=C(CSC1=NCCS1)N1CCOCC1	2.0	-19.6	-6.4	2.1*	-1.48	10.2
Cc1cccc(OCc2nc(-c3nonc3N)no2)c1C	-0.6	81.3*	32.6	.	.	18.7
O=C(CSc1ccccn1)c1ccc2c(c1)OCO2	-0.7	8.9	61.2*	0.166	0.175	-8.7
